Experimental data published in ChEMBL document CHEMBL2440047, “Design, synthesis, and structure-activity relationships of azolylmethylpyrroloquinolines as nonsteroidal aromatase inhibitors” (J Med Chem, 2013).
pIC50: −log10 of the molar value. Active and inactive are the calls of the source. The rule behind the calls is not given here.

Tests used:
Aromatase [1] = biological target: T1, Aromatase (Homo sapiens, UniProt P11511); assay: Inhibition of CYP19 in human H295R cells using [1beta-3H(N)]-androst-4-ene-3,17-dione at 10 uM after 24 hrs by tritiated water release assay; format: cell-based
T1 sequence (P11511 whole entry): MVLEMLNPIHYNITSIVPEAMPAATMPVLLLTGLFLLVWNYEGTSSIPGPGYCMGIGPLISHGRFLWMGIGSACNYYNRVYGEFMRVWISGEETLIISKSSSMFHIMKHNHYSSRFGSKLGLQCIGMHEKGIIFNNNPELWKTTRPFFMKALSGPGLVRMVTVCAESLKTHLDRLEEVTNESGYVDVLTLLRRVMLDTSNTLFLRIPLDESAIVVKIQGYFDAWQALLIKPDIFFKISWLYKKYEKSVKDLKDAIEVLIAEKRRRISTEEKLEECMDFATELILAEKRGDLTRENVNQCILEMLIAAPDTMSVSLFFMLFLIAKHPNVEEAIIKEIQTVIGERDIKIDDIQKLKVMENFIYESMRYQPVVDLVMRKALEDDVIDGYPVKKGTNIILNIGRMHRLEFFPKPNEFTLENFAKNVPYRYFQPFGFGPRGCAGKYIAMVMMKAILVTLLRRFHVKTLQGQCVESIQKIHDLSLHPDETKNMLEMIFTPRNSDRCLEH
How it was run: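 Cells were then incubated 2 h with 0.5 µM [1β-3H(N)]-androst-4-ene-3,17-dione. Read-out is tritiated water release, expressed as % of untreated cells. Means ± SEM of two independent experiments, each in triplicate.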

Aromatase [2] = biological target: T1, Aromatase; assay: Inhibition of aromatase (unknown origin) using 7-methoxy-4-trifluoromethylcoumarin as substrate after 30 mins by fluorimetric analysis
How it was run: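 Recombinant CYP19 from a high-throughput screening kit, with 7-methoxy-4-trifluoromethylcoumarin as substrate. Enzyme/substrate mix was then added for 30 min at 37 °C before stop reagent. Fluorescence read at λex 410 / λem 530 nm. IC50 given as mean ± SEM of three independent experiments run in duplicate.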

HeLa [3] = assay: Growth inhibition of non-estrogen-sensitive human HeLa cells after 72 hrs by MTT assay; format: functional
How it was run: (§1)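 Cells were seeded at 8x10^3 per well and left 18 h at 37 °C, 5% CO2, then exposed 72 h to compound at several concentrations from 10 mM DMSO stocks (final DMSO ≤0.25%). Jurkat, RS4;11 and SEM were grown in RPMI-1640; H295R in DMEM-F12 with 2% FBS plus insulin-transferrin-selenium. Viability read by MTT.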

OVCAR-3 = assay: Growth inhibition of estrogen-sensitive human OVCAR3 cells after 72 hrs by MTT assay; format: functional; settings: OVCAR-3, 72 h; how it was run: as §1
HeLa [4] = assay: Cell cycle arrest in non-estrogen-sensitive human HeLa cells assessed as increase of accumulation at G2/M phase at 6 to 50 uM after 24 hrs using propidium iodide staining by flow cytometry; format: functional, cell-based
HT-29 = assay: Growth inhibition of non-estrogen-sensitive human HT-29 cells after 72 hrs by MTT assay; format: functional; settings: HT-29, 72 h; how it was run: as §1
[5] = biological target: T2, Cytochrome P450 11B1, mitochondrial (Homo sapiens, UniProt P15538); assay: Inhibition of human CYP11B1 using [1,2-3H]-11-deoxycorticosterone as substrate
T2 sequence (P15538 whole entry): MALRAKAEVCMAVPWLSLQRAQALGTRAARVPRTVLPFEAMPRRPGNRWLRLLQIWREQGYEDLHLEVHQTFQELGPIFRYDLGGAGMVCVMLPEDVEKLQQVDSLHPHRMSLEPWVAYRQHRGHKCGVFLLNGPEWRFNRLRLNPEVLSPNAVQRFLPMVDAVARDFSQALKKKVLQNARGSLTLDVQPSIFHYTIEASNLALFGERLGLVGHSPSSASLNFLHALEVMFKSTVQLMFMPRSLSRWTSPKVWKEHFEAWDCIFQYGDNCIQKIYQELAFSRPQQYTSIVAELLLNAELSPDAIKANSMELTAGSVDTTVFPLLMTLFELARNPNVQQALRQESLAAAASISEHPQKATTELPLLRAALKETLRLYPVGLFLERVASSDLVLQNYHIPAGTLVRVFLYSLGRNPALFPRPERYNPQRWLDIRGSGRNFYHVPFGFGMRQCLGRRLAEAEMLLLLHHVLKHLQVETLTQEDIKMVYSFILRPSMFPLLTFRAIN
How it was run: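 Hamster fibroblast V79MZh cells expressing human CYP11B1 were incubated with [1,2-3H]-11-deoxycorticosterone substrate and inhibitor at several concentrations. IC50 given as mean ± SEM of three independent experiments run in duplicate.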

MCF7 [6] = assay: Cell cycle arrest in estrogen-sensitive human MCF7 cells assessed as increase of accumulation at G2/M phase at 6 to 50 uM after 24 hrs using propidium iodide staining by flow cytometry; format: functional, cell-based
[7] = Growth inhibition of non-estrogen-sensitive human RS4:11 cells after 72 hrs by MTT assay; format: functional; settings: RS4-11, 72 h; how it was run: as §1
MCF7 [8] = assay: Cell cycle arrest in estrogen-sensitive human MCF7 cells assessed as decrease of accumulation at G1 and S phase at 6 to 50 uM after 24 hrs using propidium iodide staining by flow cytometry; format: functional, cell-based
[9] = biological target: T3, Steroid 17-alpha-hydroxylase/17,20 lyase (Homo sapiens, UniProt P05093); assay: Inhibition of human CYP17 expressed in Escherichia coli using progesterone as substrate NADPH as cofactor
T3 sequence (P05093 whole entry): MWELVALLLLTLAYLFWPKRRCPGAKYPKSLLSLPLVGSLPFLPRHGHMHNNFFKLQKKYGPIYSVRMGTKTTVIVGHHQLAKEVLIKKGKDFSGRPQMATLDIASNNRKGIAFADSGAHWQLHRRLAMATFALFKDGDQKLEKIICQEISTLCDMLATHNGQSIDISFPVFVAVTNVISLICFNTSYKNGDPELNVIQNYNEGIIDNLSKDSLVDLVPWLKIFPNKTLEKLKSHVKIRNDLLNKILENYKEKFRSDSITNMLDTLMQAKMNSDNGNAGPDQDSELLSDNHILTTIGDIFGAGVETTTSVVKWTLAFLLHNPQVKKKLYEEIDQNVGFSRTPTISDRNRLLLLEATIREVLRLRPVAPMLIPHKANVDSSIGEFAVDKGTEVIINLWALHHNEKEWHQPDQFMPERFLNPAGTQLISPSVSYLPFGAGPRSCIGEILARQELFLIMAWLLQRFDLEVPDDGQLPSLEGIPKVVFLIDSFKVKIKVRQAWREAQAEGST
How it was run: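 Cell-free assay using the 50000g sediment of E. coli coexpressing human CYP17 and cytochrome P450 reductase, with progesterone substrate and NADPH cofactor. IC50 given as mean ± SEM of three independent experiments run in duplicate.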

IGROV-1 = assay: Growth inhibition of estrogen-sensitive human IGROV1 cells after 72 hrs by MTT assay; format: functional; settings: IGROV-1, 72 h; how it was run: as §1
HeLa [10] = assay: Cell cycle arrest in non-estrogen-sensitive human HeLa cells assessed as decrease of accumulation at G1 and S phase at 6 to 50 uM after 24 hrs using propidium iodide staining by flow cytometry; format: functional, cell-based
Aromatase [11] = biological target: T1, Aromatase; assay: Inhibition of aromatase in human H295R cells using [1beta-3H(N)]-androst-4-ene-3,17-dione as substrate assessed as residual activity at 10 uM after 24 hrs by tritiated water release assay
[12] = Growth inhibition of non-estrogen-sensitive human SEM cells after 72 hrs by MTT assay; format: functional; how it was run: as §1
MCF7 [13] = assay: Growth inhibition of estrogen-sensitive human MCF7 cells after 72 hrs by MTT assay; format: functional; settings: MCF7, 72 h; how it was run: as §1
Jurkat = assay: Growth inhibition of non-estrogen-sensitive human Jurkat cells after 72 hrs by MTT assay; format: functional; how it was run: as §1
NCI-H295R = assay: Growth inhibition of estrogen-sensitive human NCI-H295R cells after 72 hrs by MTT assay; format: functional; how it was run: as §1
MCF7 [14] = assay: Cell cycle arrest in estrogen-sensitive human MCF7 cells assessed as increase of accumulation at G1 phase after 24 hrs using propidium iodide staining by flow cytometry; format: functional, cell-based
HeLa [15] = assay: Cell cycle arrest in non-estrogen-sensitive human HeLa cells at 6 to 50 uM after 24 hrs using propidium iodide staining by flow cytometry; format: functional, cell-based
Aromatase [16] = biological target: T1, Aromatase; assay: Activation of aromatase in human H295R cells using [1beta-3H(N)]-androst-4-ene-3,17-dione as substrate at 0.1 uM after 24 hrs by tritiated water release assay
MCF7 [17] = assay: Cell cycle arrest in estrogen-sensitive human MCF7 cells assessed as decrease of accumulation at S phase at 6 to 50 uM after 24 hrs using propidium iodide staining by flow cytometry; format: functional, cell-based
Aromatase [18] = biological target: T1, Aromatase; assay: Inhibition of aromatase (unknown origin) using 7-methoxy-4-trifluoromethylcoumarin as substrate at 10 uM after 30 mins by fluorimetric analysis; settings: 0.5 h
Aromatase [19] = biological target: T1, Aromatase; assay: Inhibition of aromatase in human H295R cells using [1beta-3H(N)]-androst-4-ene-3,17-dione as substrate assessed as residual activity at 1 uM after 24 hrs by tritiated water release assay

Compound | inhibition (INH) (Aromatase [1]) | pIC50 (Aromatase [2]) | GI50 (HeLa [3]) [µM] | GI50 (OVCAR-3) [µM] | GI50 (HT-29) [µM] | pIC50 [5] | pIC50 [9] | GI50 (MCF7 [13]) [µM] | GI50 (Jurkat) [µM] | GI50 (NCI-H295R) [µM] | Activity (Aromatase [16]) | GI50 [7] [µM] | GI50 (IGROV-1) [µM] | GI50 [12] [µM] | also measured
CCOC(=O)c1cc(C)nc2c1ccc1[nH]ccc12 | Not Active | < 5.00 |  |  |  |  |  |  |  |  |  |  |  |  | 
CCn1ccc2c3c(Cn4cncn4)cc(-c4ccccc4)nc3ccc21 |  | 7.88 | 59.8 | 13.6 | 29.5 | 5.83 | < 5.30 | 23 | 65.8 | 75.3 |  | 2.7 | 54.3 | 5.5 | Activity (HeLa [4]): Active; Activity (MCF7 [6]): Active; Activity (MCF7 [8]): Active; Activity (HeLa [10]): Active; activity at 10 µM (Aromatase [11]): 50.9%
c1ccc(-c2cc(Cn3ccnc3)c3ccc4[nH]ccc4c3n2)cc1 | Not Active | 7.94 | 21.2 | 16.9 | 13.5 | 6.64 | 6.04 | 23.3 | 27 | 36.5 | Active | 29.6 | 23.6 | 17 | Activity (MCF7 [14]): Dose-dependent effect; Activity (HeLa [15]): inactive; Activity (MCF7 [17]): Active
CCOC(=O)c1cc(-c2ccc(OC)cc2)nc2c1ccc1[nH]ccc12 | Active | < 5.00 |  |  | 1.9 |  |  |  |  |  |  |  |  |  | 
COc1ccc(-c2cc(Cn3cncn3)c3ccc4[nH]ccc4c3n2)cc1 | Not Active | < 5.00 | > 100 | 50.6 | > 100 | < 5.30 | < 5.30 | > 100 | 39.5 | > 100 | Active | 43.8 | 82 | 28.4 | 
COc1ccc(-c2cc(C(=O)O)c3ccc4[nH]ccc4c3n2)cc1 | Not Active | < 5.00 |  |  |  |  |  |  |  |  |  |  |  |  | activity at 1 µM (Aromatase [19]): 10.6%

Second part, led by results:

inhibition (INH) (Aromatase [1]) | pIC50 (Aromatase [2]) | GI50 (HeLa [3]) [µM] | GI50 (OVCAR-3) [µM] | GI50 (HT-29) [µM] | pIC50 [5] | pIC50 [9] | GI50 (MCF7 [13]) [µM] | GI50 (Jurkat) [µM] | GI50 (NCI-H295R) [µM] | Activity (Aromatase [16]) | Compound | GI50 [7] [µM] | GI50 (IGROV-1) [µM] | GI50 [12] [µM] | also measured
Not Active | 5.38 |  |  |  |  |  | 5.7 |  |  |  | Cc1cc(CO)c2ccc3[nH]ccc3c2n1 |  |  | 16.2 | 
 | 8.28 | 19.5 | 17.5 | 6.5 | 6.60 | 6.32 | 3.8 | 16.7 | 19 | Active | CCn1ccc2c3nc(-c4ccccc4)cc(Cn4ccnc4)c3ccc21 | 19.2 | 18.9 | 31.2 | inhibition (INH) (Aromatase [18]): Active
 | 6.23 | 38.4 | 0.39 | 17.7 |  |  | 0.81 | 21.2 | 0.7 |  | COc1cccc(-c2cc(=O)c3ccc4[nH]ccc4c3[nH]2)c1 | 25 | 0.92 | 35 | 
